Residues, ends and D or L forms follow the SMILES beside them. *: point of attachment. Octanoyl = CCCCCCCC(=O)*
Experiments:
[1] = target: cathepsin S (Homo sapiens, UniProt P25774); assay: in vitro protease inhibition assay, cathepsin S; format: biochemical; details: read-out: activity against cathepsin S (IC50)
How it was run: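 Commercial cathepsin S pre-activated for 2 h at 10 μg/ml in 50 mM MES pH 5.5 with 5 mM DTT, then diluted to 100 ng/ml. Assayed with 10 μM z-FR-AMC, which was added last to the enzyme/test compound mix; final DMSO below 5%. Fluorogenic read-out; leupeptin as positive control. Normalized activity data fitted to give IC50.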

[2] = target: cathepsin L (Homo sapiens, UniProt P07711); assay: in vitro protease inhibition assay, cathepsin L; format: biochemical; details: result in words
cathepsin L, sequence (P07711 114-333, species assumed): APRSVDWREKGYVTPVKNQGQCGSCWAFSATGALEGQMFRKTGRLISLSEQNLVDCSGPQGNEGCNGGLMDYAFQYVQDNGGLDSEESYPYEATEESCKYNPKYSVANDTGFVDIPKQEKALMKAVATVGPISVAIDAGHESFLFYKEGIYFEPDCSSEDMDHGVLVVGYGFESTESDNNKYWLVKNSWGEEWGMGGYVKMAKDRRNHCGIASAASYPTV
How it was run: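 Commercial cathepsin L (0.02 μg/ml) in 50 mM MES pH 5.5 with 5 mM DTT. Substrate z-FR-AMC at 20 μM added last to the enzyme/test compound mix; final DMSO below 5%. Fluorescence read-out; leupeptin as positive control. Normalized activity data were curve-fitted.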

[3] = competitive isoTOP-ABPP, proteome-wide cysteine selectivity; format: binding, human; details: THP-1, Ramos, H1975 proteomes
How it was run: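 Proteomes came from THP-1 (RPMI, 10% FBS, βME, PMA-differentiated), Ramos (RPMI, 10% FBS) and H1975 (DMEM, 20% FBS) cells. Sonicated and split at 100,000 g into soluble and membrane fractions (1.5 mg/mL); some lysed into sodium acetate at pH 5 or 5.5. Test compound or vehicle for 30 min, then 100 μM IA-alkyne for 30 min, then isotopic biotin-tag click, enrichment, trypsin/TEV digests and LC-MS/MS. Cysteines with heavy/light MS1 ratio R > 5 called targeted.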

[4] = target: T1, cathepsin H (CTSH) (Homo sapiens, UniProt P09668); assay: competitive isoTOP-ABPP, THP-1 membrane fraction, cathepsin H; format: binding; details: 250 nM, THP-1 membranes
T1 sequence (P09668 98-335): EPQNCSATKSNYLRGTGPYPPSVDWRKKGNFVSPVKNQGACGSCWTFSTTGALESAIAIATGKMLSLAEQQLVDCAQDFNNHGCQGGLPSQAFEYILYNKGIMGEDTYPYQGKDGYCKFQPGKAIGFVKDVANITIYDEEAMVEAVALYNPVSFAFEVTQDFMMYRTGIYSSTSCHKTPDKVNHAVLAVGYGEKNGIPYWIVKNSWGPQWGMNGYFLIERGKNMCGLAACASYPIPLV
How it was run: (§1)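 THP-1 cells grown in RPMI with 10% FBS, penicillin, streptomycin, glutamine and 50 μM βME (37 °C, 5% CO2, <10 passages). Differentiated with 200 nM PMA for 18 h, then 3 more days. Sonicated lysate spun at 100,000 g for 45 min; membrane fraction set to 1.5 mg/mL. Test compound (final 25 μM, 2.5 μM or 250 nM) or 1% TFA water vehicle for 30 min, then 100 μM IA-alkyne for 30 min, ambient temperature.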

[5] = target: cathepsin Z (CTSZ) (Homo sapiens, UniProt Q9UBR2); assay: competitive isoTOP-ABPP, THP-1 membrane fraction, cathepsin Z; format: binding
cathepsin Z (CTSZ), sequence (Q9UBR2 62-303): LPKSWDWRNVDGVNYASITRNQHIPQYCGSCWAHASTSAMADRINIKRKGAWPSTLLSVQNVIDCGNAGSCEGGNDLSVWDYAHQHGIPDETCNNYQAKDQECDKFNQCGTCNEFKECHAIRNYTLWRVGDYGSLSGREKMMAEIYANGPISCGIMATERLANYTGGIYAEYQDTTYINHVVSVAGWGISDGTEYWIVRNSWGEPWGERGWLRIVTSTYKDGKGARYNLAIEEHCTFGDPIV
How it was run: as §1

[6] = target: cathepsin B (CTSB) (Homo sapiens, UniProt P07858); assay: competitive isoTOP-ABPP, THP-1 membrane fraction, cathepsin B; format: binding; details: 250 nM, THP-1 membranes
How it was run: as §1

[7] = target: cathepsin L (CTSL1) catalytic cysteine Cys138 (Homo sapiens, UniProt P07711); assay: competitive isoTOP-ABPP, THP-1 membrane fraction, cathepsin L; format: binding; details: 250 nM, THP-1 membranes; R > 5 = targeted
cathepsin L (CTSL1) catalytic cysteine Cys138, sequence (P07711 114-333): as the sequence (P07711 114-333, species assumed) above
How it was run: as §1

[8] = target: cathepsin S (CTSS) (Homo sapiens, UniProt P25774); assay: competitive isoTOP-ABPP, THP-1 membrane fraction, cathepsin S; format: binding
cathepsin S (CTSS), sequence (P25774 115-331): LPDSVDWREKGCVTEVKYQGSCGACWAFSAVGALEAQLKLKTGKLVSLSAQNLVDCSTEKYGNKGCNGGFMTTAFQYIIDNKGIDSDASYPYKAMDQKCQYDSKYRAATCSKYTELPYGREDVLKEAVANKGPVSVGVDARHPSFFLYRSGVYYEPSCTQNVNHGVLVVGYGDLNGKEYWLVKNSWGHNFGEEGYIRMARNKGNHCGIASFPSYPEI
How it was run: as §1

[9] = target: cathepsin C (CTSC) catalytic cysteine Cys258 (Homo sapiens, UniProt P53634); assay: competitive isoTOP-ABPP, THP-1 membrane fraction, cathepsin C; format: binding
cathepsin C (CTSC) catalytic cysteine Cys258, sequence (P53634 25-463): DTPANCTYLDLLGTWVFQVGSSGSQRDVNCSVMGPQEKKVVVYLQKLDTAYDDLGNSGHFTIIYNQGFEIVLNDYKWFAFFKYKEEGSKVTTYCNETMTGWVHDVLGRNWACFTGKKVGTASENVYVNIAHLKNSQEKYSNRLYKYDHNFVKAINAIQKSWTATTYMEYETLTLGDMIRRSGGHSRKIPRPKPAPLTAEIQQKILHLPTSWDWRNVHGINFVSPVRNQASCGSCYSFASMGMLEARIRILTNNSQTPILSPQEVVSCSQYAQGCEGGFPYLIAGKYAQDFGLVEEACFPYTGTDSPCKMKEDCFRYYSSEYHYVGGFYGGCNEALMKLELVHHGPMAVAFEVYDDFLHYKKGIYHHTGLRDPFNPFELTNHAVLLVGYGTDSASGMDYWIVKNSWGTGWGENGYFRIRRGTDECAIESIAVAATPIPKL
How it was run: as §1

cathepsin S, sequence (P25774 115-331, species assumed): as the sequence (P25774 115-331) above

Row | SMILES | IC50 [1] | inhibitory activity against cathepsin L (IC50) [2] | R value (heavy/light MS1 ratio), non-cathepsin cysteines (no additional targets) [3] | R value (heavy/light MS1 ratio), CTSH [4] | R value (heavy/light MS1 ratio), CTSZ ([5]; 250 nM, THP-1 membranes) | R value (heavy/light MS1 ratio), CTSZ ([5]; 25 μM, THP-1) | R value (heavy/light MS1 ratio), CTSB [6] | R value (heavy/light MS1 ratio), blockade of IA-alkyne labeling of CTSL1 Cys138 [7] | R value (heavy/light MS1 ratio), CTSS ([8]; 250 nM, THP-1 membranes) | R value (heavy/light MS1 ratio), CTSS ([8]; 25 μM, THP-1) | R value (heavy/light MS1 ratio), CTSC catalytic cysteine Cys258 ([9]; 250 nM, THP-1 membranes) | R value (heavy/light MS1 ratio), CTSC ([9]; 25 μM, THP-1)
1 | CCCCCCCC(=O)N[C@@H](CCSC)C(=O)N[C@H](C=O)Cc1ccccc1 [Compound 16, N-octanoyl-Met-Phe-H] (Octanoyl-Met-Phe-aldehyde) | 13 nM | undetectable activity | – | – | – | – | – | – | – | – | – | –
2 | N[C@@H](Cc1ccccc1)C(=O)N[C@H](C=O)Cc1ccccc1 [Phe-Phe-H] (H-Phe-Phe-aldehyde) | – | – | < 2.0 | < 2.0 | < 2.0 | > 5 | < 2.0 | > 20 | < 2.0 | > 5 | > 2.78 | > 5
